One test concerns Candida albicans. Put plainly: Antifungal activity against Candida albicans CA98001. The test is classed as functional. In outline: (§1)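 Growth inhibition of each strain in vitro, following an earlier method; endpoint is MIC80, the lowest concentration giving 80% growth inhibition, in ng mL-1. Values are means of triplicate determinations, with standard deviation given.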
In another test the test system is Aspergillus fumigatus. Put plainly: Antifungal activity against Aspergillus fumigatus AF98003. In kind it is functional. Summed up:
as §1

Values after ≈ are worked out from the molar mass of the structure shown.

In the case of `OC(CNCc1cccnc1)(Cn1cncn1)c1ccc(Cl)cc1Cl` (stereo unspecified), the MIC80 in the test with Candida albicans was 0.037 µg/mL (≈ 0.0978 µM); against Aspergillus fumigatus it was greater than 30 µg/mL.

With `OC(CNCc1cccnc1)(Cn1cncn1)c1ccc(F)cc1F` (stereo unspecified), the MIC80 in the test on Candida albicans is 0.13 µg/mL (≈ 0.376 µM); against Aspergillus fumigatus it was greater than 30 µg/mL.

With `OC(CNCc1ccncc1)(Cn1cncn1)c1ccc(Cl)cc1Cl` (stereo unspecified), the MIC80 in the test on Candida albicans is 0.036 µg/mL (≈ 0.0952 µM); in the test with Aspergillus fumigatus, greater than 30 µg/mL.

Consider `OC(CNCc1ccncc1)(Cn1cncn1)c1ccc(F)cc1F` (stereo unspecified), for which the MIC80 in the test with Candida albicans is 0.083 µg/mL (≈ 0.24 µM); with Aspergillus fumigatus, greater than 30 µg/mL. `OC(CNCc1ccccn1)(Cn1cncn1)c1ccc(F)cc1F` (stereo unspecified): the MIC80 is 0.22 µg/mL (≈ 0.637 µM) against Candida albicans and greater than 30 µg/mL in the test on Aspergillus fumigatus. The like results for `CC(C)(C)OC(=O)N1CCC(CNCC(O)(Cn2cncn2)c2ccc(Cl)cc2Cl)CC1` (stereo unspecified) were, in that order, 0.026 µg/mL (≈ 0.0537 µM) and greater than 30 µg/mL. On the same counts, the results for `CC(C)(C)OC(=O)N1CCC(CNCC(O)(Cn2cncn2)c2ccc(F)cc2F)CC1` (stereo unspecified) are 0.027 µg/mL (≈ 0.0598 µM) and greater than 30 µg/mL.

For `OC(CNCC1CCNCC1)(Cn1cncn1)c1ccc(F)cc1F` (stereo unspecified), the values for the MIC80 in the test with Candida albicans and against Aspergillus fumigatus were 1.41 µg/mL (≈ 4.01 µM) and greater than 30 µg/mL, respectively. On the same counts, the results for `CN(CC1CCN(C(=O)OC(C)(C)C)CC1)CC(O)(Cn1cncn1)c1ccc(Cl)cc1Cl` (stereo unspecified) are 0.039 µg/mL (≈ 0.0782 µM) and greater than 30 µg/mL. The like results for `CN(CC1CCN(C(=O)OC(C)(C)C)CC1)CC(O)(Cn1cncn1)c1ccc(F)cc1F` (stereo unspecified) were, in that order, 0.153 µg/mL (≈ 0.329 µM) and greater than 30 µg/mL. The like results for `OC(CNCC1CCNCC1)(Cn1cncn1)c1ccc(Cl)cc1Cl` (stereo unspecified) were, in that order, 0.12 µg/mL (≈ 0.312 µM) and greater than 30 µg/mL.

With `OC(CNCc1ccccn1)(Cn1cncn1)c1ccc(Cl)cc1Cl` (stereo unspecified), the figures for the MIC80 in the test with Candida albicans and in the test with Aspergillus fumigatus were 0.023 µg/mL (≈ 0.0608 µM) and greater than 30 µg/mL, respectively. `OC(Cn1cncn1)(Cn1cncn1)c1ccc(F)cc1F` [FLUCONAZOLE] showed an MIC80 in the test on Candida albicans of 0.19 µg/mL (≈ 0.62 µM). In the case of `CCC(C)n1ncn(-c2ccc(N3CCN(c4ccc(OCC5COC(Cn6cncn6)(c6ccc(Cl)cc6Cl)O5)cc4)CC3)cc2)c1=O` (stereo unspecified) [ITRACONAZOLE], the MIC80 in the test on Aspergillus fumigatus is 0.42 µg/mL (≈ 0.595 µM).

Values taken from ChEMBL document CHEMBL1149080, “Synthesis and structure-activity relationships of 2-phenyl-1-[(pyridinyl- and piperidinylmethyl)amino]-3-(1H-1,2,4-triazol-1-yl)propan-2-ols as antifungal agents” (2009).
